One compound from ChEMBL document CHEMBL4014308, “Amphiphilic Tobramycin-Lysine Conjugates Sensitize Multidrug Resistant Gram-Negative Bacteria to Rifampicin and Minocycline” (J Med Chem, 2017) can be followed below.

Holding throughout (assay type): functional
In test [1] the test system is Pseudomonas aeruginosa. Put plainly: Potentiation of minocycline-induced antibacterial activity against multidrug/extremely drug-resistant/colistin-susceptible Pseudomonas aeruginosa isolate P262-101856 infected in Galleria mellonella assessed as host survival at 75 mg/kg after 24 hrs relative to control. The settings on record: isolate P262-101856, 24 h. Put shortly:
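Galleria mellonella larvae (about 250 mg, used within 7 days; 15 per group) were injected with 10 µL of XDR P. aeruginosa P262 at 1.0×10^3 CFU/mL. At 2 h they received a single 10 µL injection: monotherapy at 75 mg/kg, or combinations at 12.5+12.5 to 75+75 mg/kg. PBS vehicle served as control. Survival was scored over 24 h at 37 °C.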

Test [2] relates to Klebsiella pneumoniae. Kind of test: Synergistic antibacterial activity against multidrug-resistant Klebsiella pneumoniae 116381 after 18 hrs in presence of rifampicin by checkerboard assay. The following applies: Klebsiella pneumoniae, 116381, 18 h. A digest of the protocol:
(§1)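 Checkerboard in Mueller-Hinton broth: antibiotic serially diluted along one axis and adjuvant along the other (10 × 7 matrix). Inoculum was overnight culture set to 0.5 McFarland in saline, then diluted 1:50 in broth. Incubated 18 h at 37 °C. MIC was the lowest concentration with no growth. FIC index is the sum of both FICs (combination concentration ÷ MIC alone); ≤0.5 counted as synergy.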

Test [3] deals with Klebsiella pneumoniae. Kind of test: Potentiation of rifampicin-induced antibacterial activity against multidrug-resistant Klebsiella pneumoniae 116381 at 4 ug/ml after 18 hrs by checkerboard assay. Put shortly: (§2)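 Checkerboard in Mueller-Hinton broth: antibiotic serially diluted along one axis and adjuvant along the other (10 × 7 matrix). Inoculum from a 0.5 McFarland saline suspension diluted 1:50 in MHB; 18 h at 37 °C, then plate read. MIC is the lowest concentration with no growth. FIC of each agent is its concentration in a no-growth well divided by its MIC alone; FIC index is the sum of both. FIC index ≤0.5 counts as synergy.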

The test system of test [4] is Pseudomonas aeruginosa. Kind of test: Potentiation of ceftazidime-induced antibacterial activity against Pseudomonas aeruginosa PAO1 at 4 ug/ml after 18 hrs by checkerboard assay. Put shortly:
as §2

Test [5] deals with Pseudomonas aeruginosa. Kind of test: Bactericidal activity against Pseudomonas aeruginosa PAO1 at 4 times antibacterial MIC after 10 mins. A digest of the protocol:
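Time-kill with P. aeruginosa PAO1. A 0.5 McFarland suspension was diluted 1:50 in LB broth and exposed to agent in PBS (pH 7.2) at 1/2×, 1×, 2× or 4× MIC at 37 °C for 6 h. Samples at 0, 10, 30, 60, 90, 120, 240 and 360 min were serially diluted in PBS, plated on LB agar, and colonies counted after 20 h at 37 °C.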

The subject of test [6] is Pseudomonas aeruginosa. Put plainly: Synergistic antibacterial activity against Pseudomonas aeruginosa PAO1 after 18 hrs in presence of chloramphen by checkerboard assay. The settings on record: PAO1, 18 h. Put shortly: (§3)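 Checkerboard in MHB: antibiotic diluted along one axis and adjuvant along the other (10 × 7 matrix). Inoculum was a 1:50 dilution in MHB of a 0.5 McFarland saline suspension; incubated 18 h at 37 °C. Each FIC = concentration in the no-growth well divided by the MIC alone; FIC index = sum of both FICs. ≤0.5 synergy, 0.5–4 no interaction, ≥4 antagonism.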

Test [7] deals with Pseudomonas aeruginosa. Put plainly: Antibacterial activity against multidrug/extremely drug-resistant/colistin-susceptible Pseudomonas aeruginosa isolate P262-101856 after 18 hrs by microtiter dilution assay. The settings on record: isolate P262-101856, 18 h. Put shortly: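 Broth microdilution following CLSI guidelines. An overnight culture was adjusted to 0.5 McFarland in saline, then diluted 1:50 in Mueller-Hinton broth. This inoculum was added in equal volume to 2-fold serial dilutions of agent in MHB and incubated 18 h at 37 °C. MIC was the lowest concentration with no visible growth.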

For test [8], the system named is Pseudomonas aeruginosa. Put plainly: Potentiation of rifampicin-induced antibacterial activity against multidrug/extremely drug-resistant/colistin-susceptible Pseudomonas aeruginosa isolate P262-101856 infected in Galleria mellonella assessed as mortality at 12.5 to 37.5 mg/kg after 24 hrs relative to control. Put shortly:
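Galleria mellonella larvae (~250 mg, used within 7 days), 15 per group, injected with 10 µL XDR P262 at 1.0×10^3 CFU/mL in PBS. PBS vehicle control. Survival scored over 24 h at 37 °C.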

Test [9] deals with Pseudomonas aeruginosa. Put plainly: Synergistic antibacterial activity against Pseudomonas aeruginosa PAO1 after 18 hrs in presence of novobiocin by checkerboard assay. The following applies: PAO1, 18 h. Put shortly:
as §3

Test [10] deals with Pseudomonas aeruginosa. Kind of test: Potentiation of novobiocin-induced antibacterial activity against Pseudomonas aeruginosa PAO1 at 4 ug/ml after 18 hrs by checkerboard assay.
In test [11] the test system is Acinetobacter baumannii. Kind of test: Synergistic antibacterial activity against multidrug-resistant Acinetobacter baumannii AB030 after 18 hrs in presence of minocycline by checkerboard assay. The settings on record: AB030, 18 h. A digest of the protocol:
(§4)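 Checkerboard in MHB with a 10 × 7 matrix: antibiotic serially diluted along one axis, adjuvant along the other. Inoculum was a 1:50 dilution of a 0.5 McFarland suspension, incubated 18 h at 37 °C and read on a plate reader. Each FIC is the concentration in a no-growth well divided by the MIC alone; FIC index is their sum, with ≤0.5 taken as synergy.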

The subject of a further test is Enterococcus faecalis. Put plainly: Antibacterial activity against Enterococcus faecalis ATCC 29212 after 18 hrs by microtiter dilution assay. The following applies: ATCC 29212, 18 h. Put shortly:
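Broth microdilution per CLSI. Overnight culture adjusted to 0.5 McFarland in saline, diluted 1:50 in Mueller-Hinton broth, and added to an equal volume of 2-fold serial compound dilutions in MHB. Incubated 18 h at 37 °C. MIC taken as the lowest concentration with no visible growth.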

Test [12] deals with Acinetobacter baumannii. Put plainly: Synergistic antibacterial activity against multidrug-resistant Acinetobacter baumannii AB027 after 18 hrs in presence of minocycline by checkerboard assay. The following applies: AB027, 18 h. A digest of the protocol: as §4
In test [13] the test system is Pseudomonas aeruginosa. Put plainly: Potentiation of rifampicin-induced antibacterial activity against multidrug/extremely drug-resistant/colistin-resistant Pseudomonas aeruginosa isolate 101243 at 4 ug/ml after 18 hrs by checkerboard assay. A digest of the protocol: as §2
The subject of test [14] is Pseudomonas aeruginosa. Put plainly: Potentiation of rifampicin-induced antibacterial activity against Pseudomonas aeruginosa PAO200 harboring MexAB-oprM deletion mutant after 18 hrs by checkerboard assay. A digest of the protocol: as §2
The subject of test [15] is Pseudomonas aeruginosa. Kind of test: Potentiation of kanamycin A-induced antibacterial activity against Pseudomonas aeruginosa PAO1 at 4 ug/ml after 18 hrs by checkerboard assay. A digest of the protocol:
as §2

Test [16] concerns Pseudomonas aeruginosa. Kind of test: Potentiation of minocycline-induced antibacterial activity against multidrug/extremely drug-resistant/colistin-resistant Pseudomonas aeruginosa isolate 101243 at 4 ug/ml after 18 hrs by checkerboard assay. Put shortly: as §2
In test [17] the test system is Pseudomonas aeruginosa. Put plainly: Potentiation of minocycline-induced antibacterial activity against Pseudomonas aeruginosa PAO1 at 4 ug/ml after 18 hrs by checkerboard assay. A digest of the protocol: as §2
The test system of test [18] is Klebsiella pneumoniae. Put plainly: Synergistic antibacterial activity against multidrug-resistant Klebsiella pneumoniae 116381 after 18 hrs in presence of minocycline by checkerboard assay. The following applies: Klebsiella pneumoniae, 116381, 18 h. Put shortly: as §1
The test system of test [19] is Acinetobacter baumannii. Put plainly: Potentiation of minocycline-induced antibacterial activity against multidrug-resistant Acinetobacter baumannii AB027 at 4 ug/ml after 18 hrs by checkerboard assay. A digest of the protocol: as §2
The subject of test [20] is Pseudomonas aeruginosa. Kind of test: Potentiation of minocycline-induced antibacterial activity against multidrug/extremely drug-resistant/colistin-susceptible Pseudomonas aeruginosa isolate P259-96918 at 4 ug/ml after 18 hrs by checkerboard assay. A digest of the protocol:
as §2

The source made the active and inactive calls.

Usually MIC stands for the smallest concentration in the dilution series that meets the test's criterion for growth inhibition. For orientation: mortality means the percentage killed. With `Cl.Cl.Cl.Cl.Cl.Cl.Cl.NCCCC[C@H](N)C(=O)N(CCCCCCCCCCCCO[C@@H]1[C@@H](O[C@H]2O[C@H](CO)[C@@H](O)[C@H](N)[C@H]2O)[C@H](N)C[C@H](N)[C@H]1O[C@H]1O[C@H](CN)[C@@H](O)C[C@H]1N)Cc1c2ccccc2c(Cl)c2ccccc12`, in the test with Pseudomonas aeruginosa [1], the survival at 75 mg/kg turned out to be 77%. Also, the minimal inhibitory concentration (MIC) with Klebsiella pneumoniae [2] turned out to be 4 µg/mL; in the test on Pseudomonas aeruginosa [6], 4 µg/mL; in the test with Pseudomonas aeruginosa [7], 32 µg/mL; in the test on Pseudomonas aeruginosa [9] it was 2 µg/mL; with Acinetobacter baumannii [11], 16 µg/mL; against Enterococcus faecalis, 16 µg/mL. For the same compound, the minimum inhibitory concentration (MIC) with Acinetobacter baumannii [12] was found to be 1 µg/mL; with Klebsiella pneumoniae [18], 16 µg/mL. Moreover, the “fractional inhibitory concentration index (FICI)” value amounted to 0.047 in the test with Klebsiella pneumoniae [3]; 0.563 with Pseudomonas aeruginosa [4]; 0.071 in the test on Pseudomonas aeruginosa [10]; 0.188 in the test on Pseudomonas aeruginosa [13]; 0.129 in the test on Pseudomonas aeruginosa [14]; 1.016 in the test with Pseudomonas aeruginosa [15]. Besides, the “fractional inhibitory concentration index (FICI)” value amounted to 0.281 in the test on Pseudomonas aeruginosa [16], 0.094 in the test with Pseudomonas aeruginosa [17], 0.258 with Acinetobacter baumannii [19] and 0.047 in the test on Pseudomonas aeruginosa [20]. Further, in the test with Pseudomonas aeruginosa [5], the result was Active. Also, the mortality in the test on Pseudomonas aeruginosa [8] worked out at 100%.
